In general, residual activity refers to the signal under treatment as a percentage of the control signal.

We go through three compounds from ChEMBL document CHEMBL4145471, “New 1,5 and 2,5-disubstituted tetrazoles-dependent activity towards surface barrier of Candida albicans” (Eur J Med Chem, 2018).

The subject of data set [1] is Candida albicans. The data set can be described thus: Antifungal activity against Candida albicans ATCC 90028 at 2 ug/ml after 48 hrs relative to control. In kind it is functional. An outline of the steps: (§1)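 Planktonic broth microdilution per M27-A3 in MOPS-buffered RPMI 1640 (pH 7.0), final inoculum 1.8×10^3 cells/mL, compounds 0.0313–16 µg/mL from 1600 µg/mL stocks in ethanol or DMSO. Incubated at 35°C without agitation; OD405 read at 18 and 48 h. % inhibition was derived from test, sterility (no inoculum) and solvent growth-control wells. Amphotericin B at 0.5 µg/mL served as the 100% control.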

Data set [2] concerns Candida albicans. Description: Antifungal activity against Candida albicans ATCC 90028 at 1 ug/ml after 48 hrs relative to control. In kind it is functional. The gist of the method: as §1
Data set [3] concerns Caco-2. Description: Cytotoxicity against human Caco2 cells assessed as reduction in cell viability at 16 ug/ml after 18 hrs by XTT assay ralative to control. The data set is classed as cell-based. The note with it: caco-2, 18 h. The gist of the method: (§2)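 Caco-2 cells were exposed to compound at 256, 16 or 0.0313 µg/mL for 18 h, then given XTT reagent for 4–6 h. Absorbance was read at 475 nm with a 660 nm reference, and viability and toxicity were expressed as %. CC50 was taken as the concentration giving 50% viability loss. Means ± SD of three independent experiments, samples in duplicate.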
In general terms: Formazan colour is commonly taken as a measure of viable cells.

The subject of data set [4] is Caco-2. The data set can be described thus: Cytotoxicity against human Caco2 cells assessed as reduction in cell viability at 0.0313 ug/ml after 18 hrs by XTT assay ralative to control. In kind it is cell-based. The note with it: caco-2, 18 h. The gist of the method: as §2
Data set [5] concerns Candida albicans. Description: Synergistic antifungal activity against Candida albicans ATCC 90028 at 80 ug/ml after 48 hrs in presence of 20 ug/ml fluconazol by checkerboard assay relative to control. In kind it is functional. The gist of the method:
(§3)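 Checkerboard in C. albicans ATCC 90028, inoculum prepared per CLSI M27-A3 in RPMI. Fluconazole serially diluted 80-1.25 µg/mL across the plate against the partner compound at 80-1.25 µg/mL final. Incubated 48 h at 35°C. Metabolic activity read by XTT reduction at 475 nm (660 nm reference), given as % of the untreated growth control.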

Data set [6] deals with Candida albicans. Description: Synergistic antifungal activity against Candida albicans ATCC 90028 at 20 ug/ml after 48 hrs in presence of 40 ug/ml fluconazol by checkerboard assay relative to control. The data set is classed as functional. An outline of the steps:
as §3

Data set [7] relates to Candida albicans. The data set can be described thus: Synergistic antifungal activity against Candida albicans ATCC 90028 at 20 ug/ml after 48 hrs in presence of 10 ug/ml fluconazol by checkerboard assay relative to control. In kind it is functional. The gist of the method:
as §3

Data set [8] deals with Candida albicans. Description: Synergistic antifungal activity against Candida albicans ATCC 90028 at 5 ug/ml after 48 hrs in presence of 5 ug/ml fluconazol by checkerboard assay relative to control. In kind it is functional. The settings on record: ATCC 90028, 48 h, read-out: GI. The gist of the method:
as §3

The subject of data set [9] is Candida albicans. Description: Synergistic antifungal activity against Candida albicans ATCC 90028 at 2.5 ug/ml after 48 hrs in presence of 80 ug/ml fluconazol by checkerboard assay relative to control. In kind it is functional. The gist of the method:
(§4)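 Checkerboard microdilution (M27-A3) on C. albicans ATCC 90028 in RPMI 1640: fluconazole (80-1.25 µg/mL) crossed with tetrazole (80-1.25 µg/mL final), incubated at 35°C for 48 h. Growth by OD405 at 18 and 48 h, endpoint taken as 100% inhibition. FIC index = sum of the two agents' FICs; <1 synergism, >1 antagonism.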

Data set [10] concerns Candida albicans. The data set can be described thus: Synergistic antifungal activity against Candida albicans ATCC 90028 at 2.5 ug/ml after 48 hrs in presence of 40 ug/ml fluconazol by checkerboard assay relative to control. In kind it is functional. The gist of the method: as §4
The test system of data set [11] is Candida albicans. The data set can be described thus: Synergistic antifungal activity against Candida albicans ATCC 90028 at 2.5 ug/ml after 48 hrs in presence of 5 ug/ml fluconazol by checkerboard assay relative to control. The data set is classed as functional. An outline of the steps: as §4
Data set [12] deals with Candida albicans. Description: Synergistic antifungal activity against Candida albicans ATCC 90028 at 1.25 ug/ml after 48 hrs in presence of 40 ug/ml fluconazol by checkerboard assay relative to control. The data set is classed as functional. The gist of the method:
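Checkerboard per M27-A3 against ATCC 90028: fluconazole at 80–1.25 µg/mL horizontally and partner compound at 80–1.25 µg/mL vertically, 100 µL yeast inoculum per well, 35°C for 48 h. After 48 h, metabolic activity was measured by XTT reduction at 475 nm (660 nm reference) relative to untreated growth control. FIC index is the sum of the FICs; <1 was defined as synergism and >1 as antagonism.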

The subject of data set [13] is Candida albicans. Description: Antifungal activity against Candida albicans ATCC 90028 assessed as inhibition of metabolic activity at 5 ug/ml after 48 hrs in presence of 80 ug/ml fluconazol by XTT assay relative to control. The settings on record: values are per cent of control. The data set is classed as functional. The gist of the method:
(§5)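 Checkerboard against strain ATCC 90028, inoculum per M27-A3: fluconazole 80-1.25 µg/mL on one axis, tetrazole 80-1.25 µg/mL on the other. Plates at 35°C for 48 h, then XTT metabolic reduction read at 475 nm (660 nm reference). Activity is the drop in mean absorbance against untreated growth control. FICs and their summed FIC index are taken at 50% reduction in metabolic activity.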

Data set [14] deals with Candida albicans. Description: Antifungal activity against Candida albicans ATCC 90028 assessed as FIC at 80 ug/ml in presence of fluconazol after 48 hrs by checkerboard-based XTT assay. The data set is classed as functional. An outline of the steps:
as §5

Data set [15] has as its system Candida albicans. Description: Antifungal activity against Candida albicans ATCC 90028 assessed as metabolic activity at 40 ug/ml after 48 hrs in presence of 5 ug/ml fluconazol by XTT assay relative to control.
Data set [16] concerns Candida albicans. The data set can be described thus: Antifungal activity against Candida albicans ATCC 90028 assessed as metabolic activity at 20 ug/ml after 48 hrs in presence of 5 ug/ml fluconazol by XTT assay relative to control.
Data set [17] deals with Candida albicans. Description: Antifungal activity against Candida albicans ATCC 90028 assessed as metabolic activity at 80 ug/ml after 48 hrs in presence of 80 ug/ml fluconazol by XTT assay relative to control. The settings on record: ATCC 90028, 48 h.
Data set [18] deals with Candida albicans. Description: Antifungal activity against Candida albicans ATCC 90028 assessed as metabolic activity at 80 ug/ml after 48 hrs in presence of 10 ug/ml fluconazol by XTT assay relative to control.
The test system of data set [19] is Candida albicans. The data set can be described thus: Antifungal activity against Candida albicans ATCC 90028 assessed as metabolic activity at 40 ug/ml after 48 hrs in presence of 80 ug/ml fluconazol by XTT assay relative to control.
In data set [20] the test system is Candida albicans. Description: Antifungal activity against Candida albicans ATCC 90028 assessed as metabolic activity at 80 ug/ml after 48 hrs in presence of 2.5 ug/ml fluconazol by XTT assay relative to control.
Data set [21] relates to Candida albicans. The data set can be described thus: Antifungal activity against Candida albicans ATCC 90028 assessed as metabolic activity at 40 ug/ml after 48 hrs in presence of 2.5 ug/ml fluconazol by XTT assay relative to control.

`Cc1ccc(-c2nnn(CCCN3CCOCC3)n2)cc1`: the Activity in data set [1] was 98.3%; in data set [2] it was 96.58%; in [3], 27.73%; in data set [4], 18.76%. Moreover, the “growth inhibition (GI)” value in data set [5] came to 99.71%; in data set [6], 98.99%; in data set [7] it was 99.32%; in data set [9], 99.19%; in data set [10], 98.91%; in data set [11] it was 98.33%. The “growth inhibition (GI)” value in data set [12] was found to be 99.36%. In [8], the inhibition of growth at 5 µg/mL amounted to 98.7%. The residual activity in [13] came to 88.19%. Moreover, the FIC in data set [14] was more than 1.25. The Metabolic activity in data set [15] is reported as 100%; in data set [16], 100%; in [18], 11.87%; in data set [19], 66.33%; in data set [20] it was 78.22%; in data set [21], 26.03%. Further, the Metabolic activity at 80 µg/mL in [17] came to 73.4%.
As to `ClCCCn1nnnc1-c1ccccc1Cl`, the Activity in [1] is listed as 99.14%; in data set [2], 98.22%; in data set [3], 25.49%; in [4], 0%. In addition, the “growth inhibition (GI)” value is 99.74% in data set [5]; 99.34% in [6]; 99.73% in data set [7]; 99.49% in data set [9]; 99.32% in data set [10]; 98.94% in [11]. Also, the “growth inhibition (GI)” value in data set [12] is on record as 99.16%. For the same compound, the inhibition of growth at 5 µg/mL in data set [8] came to 98.8%. For the same compound, in data set [13], the residual activity is 77.27%. Further, in [14], the FIC was more than 5. For the same compound, the Metabolic activity was 100% in data set [15]; 99.55% in data set [16]; 73.98% in data set [18]; 63.62% in data set [19]; 59.43% in data set [20]; 75.66% in data set [21]. Besides, the Metabolic activity at 80 µg/mL in data set [17] was found to be 53.2%.
With `CCOC(=O)CCn1nnc(-c2ccccc2)n1`, the Activity in [1] came out at 99.7%; in data set [2], 97.51%; in data set [3] it was 50.46%; in data set [4], 0%. Besides, the “growth inhibition (GI)” value in data set [5] was found to be 99.59%; in [6] it was 99.29%; in data set [7] it was 99.52%; in [9] it was 99.54%; in data set [10], 99.46%; in [11], 99.08%. In data set [12], the “growth inhibition (GI)” value is 99.46%. Further, in data set [8], the inhibition of growth at 5 µg/mL amounted to 99.1%. For the same compound, in data set [13], the residual activity was 71.92%. In data set [14], the FIC is more than 5. Also, the Metabolic activity in data set [15] was determined as 100%; in [16] it was 100%; in [18] it was 52.64%; in data set [19], 55.99%; in [20], 64.31%; in data set [21], 61.61%. Besides, the Metabolic activity at 80 µg/mL in data set [17] was determined as 40%.
